Test results from ChEMBL document CHEMBL1148318, “Synthesis and antibacterial activity of a novel class of 4'-substituted 16-membered ring macrolides derived from tylosin” (2004).
≈ marks a conversion by molar mass, not a printed value.

What was measured:
Type in all cases: functional
[1] = test system: Streptococcus pneumoniae; assay: In vitro antibacterial activity against macrolide-lincosamide-streptogramin resistant Streptococcus pneumoniae 700904
Outline: (§1)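 MIC determined by agar dilution per NCCLS recommendations. Strains: S. pneumoniae 49619 (erythromycin-susceptible); S. pneumoniae 700904 and S. pyogenes 2912 (erm-encoded MLSB-resistant); S. pneumoniae 7701 and S. pyogenes 1323 (mef-encoded efflux-resistant); H. influenzae 33929 (ampicillin-resistant).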

[2] = test system: Streptococcus pyogenes; assay: In vitro antibacterial activity against macrolide-lincosamide-streptogramin resistant Streptococcus pyogenes 2912; outline: as §1
[3] = test system: Staphylococcus aureus; assay: In vitro antibacterial activity against erythromycin susceptible Staphylococcus aureus 25923
Outline: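 MIC by agar dilution following NCCLS recommendations; S. aureus 25923 is an erythromycin-susceptible strain.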

[4] = test system: Haemophilus influenzae; assay: In vitro antibacterial activity against ampicillin resistant Haemophilus influenzae 33929; outline: as §1
[5] = test system: Streptococcus pyogenes; assay: In vitro antibacterial activity against efflex resistant Streptococcus pyogenes 1323; outline: as §1
[6] = test system: Streptococcus pneumoniae; assay: In vitro antibacterial activity against erythromycin susceptible Streptococcus pneumoniae 49619; outline: as §1
[7] = test system: Streptococcus pneumoniae; assay: In vitro antibacterial activity against efflex resistant Streptococcus pneumoniae 7701; outline: as §1

SMILES: CC[C@H]1OC(=O)C[C@@H](O)[C@H](C)[C@@H](O[C@@H]2O[C@H](C)[C@@H](OC(=O)NCCc3ccccc3)[C@H](N(C)C)[C@H]2O)[C@@H](CC=O)C[C@@H](C)C(=O)/C=C/C(C)=C/[C@@H]1CO[C@@H]1O[C@H](C)[C@@H](O)[C@@H](OC)[C@H]1OC
- MIC [1]: > 64 µg/mL
- MIC [2]: > 64 µg/mL
- MIC [3]: 2 µg/mL (≈ 2.18 µM)
- MIC [4]: 16 µg/mL (≈ 17.4 µM)
- MIC [5]: 0.25 µg/mL (≈ 0.272 µM)
- MIC [6]: 1 µg/mL (≈ 1.09 µM)
- MIC [7]: 2 µg/mL (≈ 2.18 µM)

SMILES: CC[C@H]1OC(=O)C[C@@H](O)[C@H](C)[C@@H](O[C@@H]2O[C@H](C)[C@@H](OC/C=C/c3cnc4ccccc4c3)[C@H](N(C)C)[C@H]2O)[C@@H](CC=O)C[C@@H](C)C(=O)/C=C/C(C)=C/[C@@H]1CO[C@@H]1O[C@H](C)[C@@H](O)[C@@H](OC)[C@H]1OC
- MIC [1]: 1 µg/mL (≈ 1.06 µM)
- MIC [2]: 8 µg/mL (≈ 8.52 µM)
- MIC [3]: 0.5 µg/mL (≈ 0.532 µM)
- MIC [4]: 4 µg/mL (≈ 4.26 µM)
- MIC [5]: 0.0625 µg/mL (≈ 0.0665 µM)
- MIC [6]: 0.0625 µg/mL (≈ 0.0665 µM)
- MIC [7]: 0.0625 µg/mL (≈ 0.0665 µM)

SMILES: C=CCO[C@H]1[C@H](N(C)C)[C@@H](O)[C@H](O[C@H]2[C@@H](CC=O)C[C@@H](C)C(=O)/C=C/C(C)=C/[C@H](CO[C@@H]3O[C@H](C)[C@@H](O)[C@@H](OC)[C@H]3OC)[C@@H](CC)OC(=O)C[C@@H](O)[C@@H]2C)O[C@@H]1C
- MIC [1]: > 64 µg/mL
- MIC [2]: 32 µg/mL (≈ 39.4 µM)
- MIC [3]: 1 µg/mL (≈ 1.23 µM)
- MIC [4]: 8 µg/mL (≈ 9.85 µM)
- MIC [5]: 0.125 µg/mL (≈ 0.154 µM)
- MIC [6]: 0.5 µg/mL (≈ 0.616 µM)
- MIC [7]: 0.5 µg/mL (≈ 0.616 µM)

SMILES: CC[C@H]1OC(=O)C[C@@H](O)[C@H](C)[C@@H](O[C@@H]2O[C@H](C)[C@@H](O/C=C\Cc3cnc4ccccc4c3)[C@H](N(C)C)[C@H]2O)[C@@H](CC=O)C[C@@H](C)C(=O)/C=C/C(C)=C/[C@@H]1CO[C@@H]1O[C@H](C)[C@@H](O)[C@@H](OC)[C@H]1OC
- MIC [1]: 0.5 µg/mL (≈ 0.532 µM)
- MIC [2]: 16 µg/mL (≈ 17 µM)
- MIC [3]: 0.5 µg/mL (≈ 0.532 µM)
- MIC [4]: 4 µg/mL (≈ 4.26 µM)
- MIC [5]: 0.0625 µg/mL (≈ 0.0665 µM)
- MIC [6]: 0.0625 µg/mL (≈ 0.0665 µM)
- MIC [7]: 0.0625 µg/mL (≈ 0.0665 µM)

SMILES: CC[C@H]1OC(=O)[C@H](C)[C@@H](O[C@H]2C[C@@](C)(OC)[C@@H](O)[C@H](C)O2)[C@H](C)[C@@H](O[C@@H]2O[C@H](C)C[C@H](N(C)C)[C@H]2O)[C@](C)(O)C[C@@H](C)C(=O)[C@H](C)[C@@H](O)[C@]1(C)O [ERYTHROMYCIN]
- MIC [1]: > 64 µg/mL
- MIC [2]: > 64 µg/mL
- MIC [3]: 0.5 µg/mL (≈ 0.681 µM)
- MIC [4]: 4 µg/mL (≈ 5.45 µM)
- MIC [5]: 16 µg/mL (≈ 21.8 µM)
- MIC [6]: 0.06 µg/mL (≈ 0.0818 µM)
- MIC [7]: 8 µg/mL (≈ 10.9 µM)

SMILES: CC[C@H]1OC(=O)C[C@@H](O)[C@H](C)[C@@H](O[C@@H]2O[C@H](C)[C@@H](O[C@H]3C[C@@](C)(O)[C@@H](O)[C@H](C)O3)[C@H](N(C)C)[C@H]2O)[C@@H](CC=O)C[C@@H](C)C(=O)/C=C/C(C)=C/[C@@H]1CO[C@@H]1O[C@H](C)[C@@H](O)[C@@H](OC)[C@H]1OC [TYLOSIN]
- MIC [1]: 64 µg/mL (≈ 69.9 µM)
- MIC [2]: > 64 µg/mL
- MIC [3]: 2 µg/mL (≈ 2.18 µM)
- MIC [4]: 8 µg/mL (≈ 8.73 µM)
- MIC [5]: 0.25 µg/mL (≈ 0.273 µM)
- MIC [6]: 0.25 µg/mL (≈ 0.273 µM)
- MIC [7]: 0.25 µg/mL (≈ 0.273 µM)
